{"source": "ChEMBL document CHEMBL1649098", "about": "(ACS Med Chem Lett, 2011)", "key": {"[1]": {"test": "Volume of distribution at steady state in dog at 0.5 mg/kg, iv or 0.5 mg/kg, po", "format": "ADME, organism-based, Canis lupus familiaris", "conditions": "in vivo, read-out: Vdss", "method_in_brief": "(§1)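 Plasma pharmacokinetics used 1 mg/kg in rat and 0.5 mg/kg in dog, given iv and po. The iv formulation was 5% dimethylacetamide/95% (40% SBE-cyclodextrin in water). Oral dosing was a methylcellulose suspension of crystalline material.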"}, "[2]": {"molecular_target": "T1, Fatty-acid amide hydrolase 1 (Mus musculus) (UniProt O08914)", "T1 sequence (whole entry)": "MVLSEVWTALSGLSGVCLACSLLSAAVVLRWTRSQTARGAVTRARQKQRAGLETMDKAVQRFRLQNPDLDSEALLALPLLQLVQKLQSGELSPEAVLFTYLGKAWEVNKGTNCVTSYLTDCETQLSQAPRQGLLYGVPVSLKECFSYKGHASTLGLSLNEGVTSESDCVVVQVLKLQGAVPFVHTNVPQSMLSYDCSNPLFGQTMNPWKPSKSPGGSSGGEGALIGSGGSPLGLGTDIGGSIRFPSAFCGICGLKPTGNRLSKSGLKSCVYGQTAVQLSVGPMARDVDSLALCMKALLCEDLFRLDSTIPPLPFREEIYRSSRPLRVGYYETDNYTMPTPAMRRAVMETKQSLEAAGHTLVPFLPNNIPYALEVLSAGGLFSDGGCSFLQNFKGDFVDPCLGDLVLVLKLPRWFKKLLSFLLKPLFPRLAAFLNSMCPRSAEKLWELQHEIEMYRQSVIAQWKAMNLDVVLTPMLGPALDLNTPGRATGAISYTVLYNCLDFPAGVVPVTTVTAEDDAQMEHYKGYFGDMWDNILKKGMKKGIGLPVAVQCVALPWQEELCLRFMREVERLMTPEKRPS", "test": "Inhibition of FAAH in mouse brain membrane proteomes at 100 uM by competitive activity based protein profiling", "format": "cell membranes", "method_in_brief": "(§2)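 Competitive activity-based protein profiling used human and mouse brain membrane and soluble liver proteomes. Each was treated with compound at 10 or 100 μM or with DMSO, then labelled with FP-rhodamine. Serine hydrolases were resolved on fluorescent gels. Enzymes with reduced labelling intensity in the presence of inhibitor were scored as targets.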"}, "Hepatocyte [3]": {"tested_on": "Hepatocyte", "test": "Metabolic stability in rat hepatocytes assessed as glutathione conjugate formation", "format": "ADME, cell-based", "method_in_brief": "(§3)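 Reactive metabolite potential was assessed by looking for glutathione conjugates in rat or human hepatocyte incubations.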"}, "[4]": {"test": "Clearance in rat at 1 mg/kg, iv or 1 mg/kg, po", "format": "ADME, organism-based", "conditions": "in vivo", "method_in_brief": "as §1"}, "[5]": {"molecular_target": "T2, Fatty-acid amide hydrolase 1 (Homo sapiens) (UniProt O00519)", "T2 sequence (whole entry)": "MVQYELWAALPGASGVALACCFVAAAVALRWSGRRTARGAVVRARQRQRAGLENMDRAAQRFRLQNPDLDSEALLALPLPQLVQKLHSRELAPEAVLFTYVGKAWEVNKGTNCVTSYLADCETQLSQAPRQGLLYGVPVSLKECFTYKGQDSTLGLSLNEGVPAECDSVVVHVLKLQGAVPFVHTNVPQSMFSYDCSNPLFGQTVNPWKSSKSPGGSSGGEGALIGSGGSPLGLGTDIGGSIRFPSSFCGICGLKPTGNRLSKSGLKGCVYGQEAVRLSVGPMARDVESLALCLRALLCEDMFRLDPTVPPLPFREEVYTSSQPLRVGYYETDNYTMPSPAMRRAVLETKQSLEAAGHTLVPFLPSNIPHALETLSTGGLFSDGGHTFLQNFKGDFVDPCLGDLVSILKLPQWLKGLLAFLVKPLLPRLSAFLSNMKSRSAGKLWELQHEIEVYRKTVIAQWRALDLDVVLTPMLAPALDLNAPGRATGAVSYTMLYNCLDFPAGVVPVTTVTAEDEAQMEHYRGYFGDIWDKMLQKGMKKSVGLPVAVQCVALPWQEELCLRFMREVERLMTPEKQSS", "conditions": "100 uM"}, "[6]": {"molecular_target": "T1, Fatty-acid amide hydrolase 1 (Mus musculus)", "test": "Inhibition of FAAH in mouse brain membrane proteomes at 10 uM by competitive activity based protein profiling", "format": "cell membranes", "method_in_brief": "as §2"}, "Liver microsomes [7]": {"tested_on": "Liver microsomes", "test": "Half life in human liver microsomes at 0.8 mg/mL protein concentration", "format": "ADME, Microsome", "method_in_brief": "(§4)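 Human liver microsomes at 0.8 mg/mL protein were used for half-life and microsomal protein binding. These in vitro data were used to predict human blood clearance.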"}, "Hepatocyte [8]": {"tested_on": "Hepatocyte", "test": "Metabolic stability in human hepatocytes assessed as glutathione conjugate formation", "format": "ADME, cell-based", "method_in_brief": "as §3"}, "[9]": {"molecular_target": "T2, Fatty-acid amide hydrolase 1 (Homo sapiens)", "conditions": "10 uM"}, "Canis familiaris": {"tested_on": "Canis familiaris", "test": "Oral bioavailability in dog at 0.5 mg/kg, iv", "format": "ADME, organism-based, Canis lupus familiaris", "conditions": "in vivo", "method_in_brief": "as §1"}, "Mus musculus": {"species_on_record": "Mus musculus", "test": "Inhibition of fluorophosphonate-reactive serine proteases in mouse liver soluble proteomes at 100 uM by competitive activity based protein profiling", "method_in_brief": "as §2"}, "MDCK [10]": {"tested_on": "MDCK", "test": "Apparent permeability from apical to basolateral side of MDCK cells", "format": "ADME, cell-based, Canis lupus familiaris", "conditions": "dog"}, "[11]": {"test": "Tmax in dog at 0.5 mg/kg, iv or 0.5 mg/kg, po", "format": "ADME, organism-based, Canis lupus familiaris", "conditions": "in vivo", "method_in_brief": "as §1"}, "Homo sapiens": {"species_on_record": "Homo sapiens", "test": "Inhibition of fluorophosphonate-reactive serine proteases in human liver soluble proteomes at 100 uM by competitive activity based protein profiling", "method_in_brief": "as §2"}, "[12]": {"molecular_target": "T3, Fatty-acid amide hydrolase 1 (Homo sapiens, UniProt O00519)", "T3 sequence (O00519 whole entry)": "T2 sequence (whole entry)", "test": "Inhibition of His-tagged human FAAH N-terminal transmembrane-deleted truncated form expressed in Escherichia coli preincubated for 60 mins before oleamide substrate addition", "method_in_brief": "(§5)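 IC50 was determined after a 60 min preincubation of inhibitor with human or rat FAAH.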"}, "[13]": {"test": "Cmax in dog at 0.5 mg/kg, po", "format": "ADME, organism-based, Canis lupus familiaris", "parameters": "dose 0.5 mg/kg, route oral", "conditions": "in vivo", "method_in_brief": "as §1"}, "[14]": {"test": "Oral bioavailability in rat at 1 mg/kg", "format": "ADME, organism-based", "conditions": "in vivo", "method_in_brief": "as §1"}, "Rattus norvegicus [15]": {"tested_on": "Rattus norvegicus", "test": "Antihyperalgesic activity in Sprague-Dawley rat model of complete Freund's adjuvant-induced inflammatory pain model assessed as reduction in mechanical allodynia at 0.1 mg/kg, po measured 4 hrs post dose", "format": "functional, organism-based", "parameters": "dose 0.1 mg/kg", "method_in_brief": "(§6)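 CFA was injected subcutaneously into the plantar surface of the rat hind paw. Oral dosing at 0.1-10 mg/kg began 5 days post-injection, once mechanical paw withdrawal threshold had fallen. Mechanical allodynia was read as paw withdrawal threshold 4 h after dosing. n=8 rats per group; significance versus vehicle-treated groups at p<0.05.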"}, "Cytochrome P450 2D6": {"molecular_target": "Cytochrome P450 2D6 (Homo sapiens, UniProt P10635)", "sequence (P10635 whole entry)": "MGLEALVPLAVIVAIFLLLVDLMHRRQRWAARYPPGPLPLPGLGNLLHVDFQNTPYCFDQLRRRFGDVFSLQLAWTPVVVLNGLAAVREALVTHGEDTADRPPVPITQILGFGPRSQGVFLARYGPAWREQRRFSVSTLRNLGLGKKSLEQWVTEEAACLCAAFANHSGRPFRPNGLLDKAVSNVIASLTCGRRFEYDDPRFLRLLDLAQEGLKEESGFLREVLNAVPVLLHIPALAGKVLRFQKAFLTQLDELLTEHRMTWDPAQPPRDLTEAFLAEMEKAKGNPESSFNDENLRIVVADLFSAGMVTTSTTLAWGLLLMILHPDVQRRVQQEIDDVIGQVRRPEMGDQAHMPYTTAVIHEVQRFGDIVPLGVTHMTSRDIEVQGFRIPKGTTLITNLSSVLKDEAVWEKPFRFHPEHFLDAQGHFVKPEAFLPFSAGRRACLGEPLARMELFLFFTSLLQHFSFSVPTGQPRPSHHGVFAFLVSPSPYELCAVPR", "test": "Inhibition of CYP2D6", "format": "ADME", "method_in_brief": "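CYP inhibition was tested in human liver microsomes with relevant probe substrates.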"}, "[16]": {"test": "Cmax in rat at 1 mg/kg, po", "format": "ADME, organism-based", "parameters": "dose 1 mg/kg, route oral", "conditions": "in vivo", "method_in_brief": "as §1"}, "[17]": {"test": "Volume of distribution at steady state in rat at 1 mg/kg, iv or 1 mg/kg, po", "format": "ADME, organism-based", "conditions": "in vivo, read-out: Vdss", "method_in_brief": "as §1"}, "[18]": {"test": "Tmax in rat at 1 mg/kg, iv or 1 mg/kg, po", "format": "ADME, organism-based", "conditions": "in vivo", "method_in_brief": "as §1"}, "[19]": {"molecular_target": "T4, Fatty-acid amide hydrolase 1 (Rattus norvegicus, UniProt P97612)", "T4 sequence (P97612 whole entry)": "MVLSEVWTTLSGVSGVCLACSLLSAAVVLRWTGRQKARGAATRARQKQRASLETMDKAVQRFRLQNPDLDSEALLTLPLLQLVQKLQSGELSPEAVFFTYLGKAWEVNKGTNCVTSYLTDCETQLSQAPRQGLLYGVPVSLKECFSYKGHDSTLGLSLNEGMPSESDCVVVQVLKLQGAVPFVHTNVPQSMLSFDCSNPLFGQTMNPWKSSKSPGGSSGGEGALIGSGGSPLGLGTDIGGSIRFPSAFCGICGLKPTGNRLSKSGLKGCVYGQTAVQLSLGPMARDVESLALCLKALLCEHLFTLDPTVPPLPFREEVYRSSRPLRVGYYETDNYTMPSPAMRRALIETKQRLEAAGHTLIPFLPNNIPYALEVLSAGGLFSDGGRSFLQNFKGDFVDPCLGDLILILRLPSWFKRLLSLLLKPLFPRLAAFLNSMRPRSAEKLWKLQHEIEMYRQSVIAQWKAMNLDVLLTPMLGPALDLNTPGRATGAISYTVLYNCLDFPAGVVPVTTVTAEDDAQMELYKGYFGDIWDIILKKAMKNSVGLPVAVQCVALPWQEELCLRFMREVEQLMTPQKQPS", "test": "Irreversible inhibition of His-tagged rat FAAH N-terminal transmembrane-deleted truncated form expressed in Escherichia coli preincubated for 60 mins before oleamide substrate addition", "method_in_brief": "as §5"}, "MDCK [20]": {"tested_on": "MDCK", "test": "Apparent permeability from basolateral to apical side of MDCK cells", "format": "ADME, cell-based, Canis lupus familiaris", "conditions": "dog"}, "Rattus norvegicus [21]": {"tested_on": "Rattus norvegicus", "test": "Antihyperalgesic activity in orally dosed Sprague-Dawley rat model of complete Freund's adjuvant-induced inflammatory pain model assessed as reduction in mechanical allodynia measured 4 hrs post dose", "format": "functional", "method_in_brief": "as §6"}, "[22]": {"test": "Half life in rat at 1 mg/kg, iv", "format": "ADME, organism-based", "parameters": "dose 1 mg/kg, route intravenous", "conditions": "in vivo", "method_in_brief": "as §1"}, "[23]": {"test": "Clearance in dog at 0.5 mg/kg, iv or 0.5 mg/kg, po", "format": "ADME, organism-based, Canis lupus familiaris", "conditions": "in vivo", "method_in_brief": "as §1"}, "Liver microsomes [24]": {"tested_on": "Liver microsomes", "test": "Protein binding in human liver microsomes at 0.8 mg/mL protein concentration", "format": "ADME, Microsome", "method_in_brief": "as §4"}, "[25]": {"test": "Half life in dog at 0.5 mg/kg, iv", "format": "ADME, organism-based, Canis lupus familiaris", "parameters": "dose 0.5 mg/kg, route intravenous", "conditions": "in vivo", "method_in_brief": "as §1"}}, "note": "The source made the active and inactive calls.", "data": [{"smiles": "O=C(Nc1cccnn1)N1CCC(=Cc2cccc(Oc3ccc(C(F)(F)F)cn3)c2)CC1", "values": [{"measurement": "Vd", "setting": "[1]", "result": 2.9, "unit": "L/kg"}, {"measurement": "inhibition", "setting": "[2]", "result": "Active"}, {"measurement": "Stability", "setting": "Hepatocyte [3]", "result": "Stable"}, {"measurement": "clearance", "setting": "[4]", "result": 3, "unit": "mL/min/kg"}, {"measurement": "inhibition", "setting": "[5]", "result": "Active"}, {"measurement": "inhibition", "setting": "[6]", "result": "Active"}, {"measurement": "t1/2", "setting": "Liver microsomes [7]", "result": 1.75, "unit": "h"}, {"measurement": "Stability", "setting": "Hepatocyte [8]", "result": "Stable"}, {"measurement": "inhibition", "setting": "[9]", "result": "Active"}, {"measurement": "F", "setting": "Canis familiaris", "result": 58, "unit": "%"}, {"measurement": "inhibition", "setting": "Mus musculus", "result": "inactive"}, {"measurement": "permeability", "setting": "MDCK [10]", "result": 15.2, "unit": "×10⁻⁶ cm/s"}, {"measurement": "Tmax", "setting": "[11]", "result": 1, "unit": "h"}, {"measurement": "inhibition", "setting": "Homo sapiens", "result": "inactive"}, {"measurement": "IC50", "setting": "[12]", "result": 7.2, "unit": "nM"}, {"measurement": "Cmax", "setting": "[13]", "result": 240, "unit": "ng/mL"}, {"measurement": "bioavailability", "setting": "[14]", "result": 88, "unit": "%"}, {"measurement": "inhibition", "setting": "Rattus norvegicus [15]", "result": "Active"}, {"measurement": "IC50", "setting": "Cytochrome P450 2D6", "result": 14500, "unit": "nM"}, {"measurement": "Cmax", "setting": "[16]", "result": 256, "unit": "ng/mL"}, {"measurement": "Vd", "setting": "[17]", "result": 3.2, "unit": "L/kg"}, {"measurement": "Tmax", "setting": "[18]", "result": 4, "unit": "h"}, {"measurement": "IC50", "setting": "[19]", "result": 7.4, "unit": "nM"}, {"measurement": "permeability", "setting": "MDCK [20]", "result": 20.2, "unit": "×10⁻⁶ cm/s"}, {"measurement": "MED", "setting": "Rattus norvegicus [21]", "result": 0.1, "unit": "mg/kg"}, {"measurement": "half-life", "setting": "[22]", "result": 14.3, "unit": "h"}, {"measurement": "clearance", "setting": "[23]", "result": 1.3, "unit": "mL/min/kg"}, {"measurement": "PB", "setting": "Liver microsomes [24]", "result": 90, "unit": "%"}, {"measurement": "half-life", "setting": "[25]", "result": 35.2, "unit": "h"}]}]}
